Laboratory results taken from ChEMBL document CHEMBL2176971 (Bioorg Med Chem Lett, 2012).

Key:
[1] = Cmax in dog at 2 mg/kg, iv; assay type: ADME, organism-based, Canis lupus familiaris; set-up: dose 2 mg/kg, route intravenous; conditions: in vivo
[2] = Tmax in rat at 20 mg/kg, po; assay type: ADME, organism-based; set-up: dose 20 mg/kg, route oral; conditions: in vivo
[3] = Apparent volume of distribution in rat at 2 mg/kg, iv; assay type: ADME, organism-based; set-up: dose 2 mg/kg, route intravenous; conditions: in vivo, read-out: Vz
[4] = system: Rattus norvegicus; assay: AUCall in rat assessed as sulfoxide metabolite level at 20 mg/kg, po; assay type: ADME, organism-based, Plasma; set-up: dose 20 mg/kg, route oral; conditions: in vivo
Summary of the method: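 Rats given the parent sulfide compound orally at 20 mg/kg, with plasma monitored for its in vivo sulfoxide metabolite; exposure to that metabolite is reported as AUCall. A separate i.v. dose of 2 mg/kg in rats was also monitored for this metabolite.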

[5] = AUCall in rat at 2 mg/kg, iv; assay type: ADME, organism-based; set-up: dose 2 mg/kg, route intravenous; conditions: plasma
[6] = Tmax in dog at 10 mg/kg, po; assay type: ADME, organism-based, Canis lupus familiaris; set-up: dose 10 mg/kg, route oral; conditions: in vivo
Summary of the method: (§1)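 Dogs dosed orally at 10 mg/kg; plasma pharmacokinetic parameters determined.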

[7] = Oral bioavailability in dog at 10 mg/kg; assay type: ADME, organism-based, Canis lupus familiaris; conditions: in vivo; summary of the method: as §1
[8] = AUCall in dog at 10 mg/kg, po; assay type: ADME, organism-based, Canis lupus familiaris; set-up: dose 10 mg/kg, route oral; conditions: plasma
[9] = system: Rattus norvegicus; assay: Drug metabolism in rat assessed as sulfoxide metabolite formation at 2 mg/kg, iv; assay type: ADME, organism-based; set-up: dose 2 mg/kg, route intravenous; conditions: in vivo
Summary of the method: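 Rats dosed i.v. at 2 mg/kg and plasma monitored in vivo for the sulfoxide metabolite. AUCall was also measured after 20 mg/kg oral dosing.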

[10] = Cmax in rat at 20 mg/kg, po; assay type: ADME, organism-based; set-up: dose 20 mg/kg, route oral; conditions: in vivo
[11] = Apparent volume of distribution in dog at 2 mg/kg, iv; assay type: ADME, organism-based, Canis lupus familiaris; set-up: dose 2 mg/kg, route intravenous; conditions: in vivo, read-out: Vz
[12] = AUCall in rat at 20 mg/kg, po; assay type: ADME, organism-based; set-up: dose 20 mg/kg, route oral; conditions: plasma
[13] = AUCall in dog at 2 mg/kg, iv; assay type: ADME, organism-based, Canis lupus familiaris; set-up: dose 2 mg/kg, route intravenous; conditions: plasma
[14] = Solubility of the compound; assay type: physicochemical
[15] = Cmax in dog at 10 mg/kg, po; assay type: ADME, organism-based, Canis lupus familiaris; set-up: dose 10 mg/kg, route oral; conditions: in vivo; summary of the method: as §1
[16] = Cmax in rat at 2 mg/kg, iv; assay type: ADME, organism-based; set-up: dose 2 mg/kg, route intravenous; conditions: in vivo
[17] = Oral bioavailability in rat at 20 mg/kg; assay type: ADME, organism-based; conditions: in vivo

Row | Vd [3] | AUC [5] | Cmax [16] | SMILES | also measured
1 | 3.64 L/kg | 1180 ng·h/mL | 2990 ng/mL | Cc1noc(-c2ccc3c(c2)c2c(n3CCCSc3cc(F)cc(F)c3)CCCC2)n1 | Cmax [1]: 3880 ng/mL; Tmax [2]: 2.33 h; AUC [4]: 143 ng·h/mL; Tmax [6]: 2 h; bioavailability [7]: 34%; AUC [8]: 2010 ng·h/mL; Drug metabolism [9]: Not Active; Cmax [10]: 955 ng/mL; Vd [11]: 1.8 L/kg; AUC [12]: 4230 ng·h/mL; AUC [13]: 1750 ng·h/mL; solubility [14]: > 1000 µg/mL; Cmax [15]: 625 ng/mL
2 | 11.3 L/kg | 521 ng·h/mL | 182 ng/mL | COC(=O)c1ccc2c(c1)c1c(n2CCCNc2nc(OC)cc(OC)n2)CCCC1 | –
3 | 22.1 L/kg | 404 ng·h/mL | 821 ng/mL | Cc1noc(-c2ccc3c(c2)c2c(n3CCCOc3cc(F)cc(F)c3)CCCC2)n1 | –
4 | 5.52 L/kg | 691 ng·h/mL | 1710 ng/mL | Cc1noc(-c2ccc3c(c2)c2c(n3CC(F)COc3cc(F)cc(F)c3)CCCC2)n1 (stereo not drawn) | Tmax [2]: 2.67 h; Cmax [10]: 747 ng/mL; AUC [12]: 3140 ng·h/mL; bioavailability [17]: 38%
5 | 3.96 L/kg | 520 ng·h/mL | 1240 ng/mL | Cc1noc(-c2ccc3c(c2)c2c(n3CCCS(=O)(=O)N(C)C)CCCC2)n1 | –
6 | 3.51 L/kg | 902 ng·h/mL | 1080 ng/mL | COc1cc(OC)nc(NCCCn2c3c(c4cc(S(C)(=O)=O)ccc42)CCCC3)n1 | –
7 | 18.9 L/kg | 497 ng·h/mL | 1050 ng/mL | CCc1cc(CC)nc(OCCCn2c3c(c4cc(-c5nc(C)no5)ccc42)CCCC3)n1 | –
